Source: publication PMC10795913 (The Journal of Clinical Endocrinology and Metabolism, 2023)
Marks after values point to notes of the source that are not given here.

Key:
GIPR = molecular target: T1, GIPR (Homo sapiens, UniProt P48546); assay: Cell-based assay for NAb against TZP activity on GIPR; format: in vivo; conditions: N = 5025
T1 sequence (P48546 22-466): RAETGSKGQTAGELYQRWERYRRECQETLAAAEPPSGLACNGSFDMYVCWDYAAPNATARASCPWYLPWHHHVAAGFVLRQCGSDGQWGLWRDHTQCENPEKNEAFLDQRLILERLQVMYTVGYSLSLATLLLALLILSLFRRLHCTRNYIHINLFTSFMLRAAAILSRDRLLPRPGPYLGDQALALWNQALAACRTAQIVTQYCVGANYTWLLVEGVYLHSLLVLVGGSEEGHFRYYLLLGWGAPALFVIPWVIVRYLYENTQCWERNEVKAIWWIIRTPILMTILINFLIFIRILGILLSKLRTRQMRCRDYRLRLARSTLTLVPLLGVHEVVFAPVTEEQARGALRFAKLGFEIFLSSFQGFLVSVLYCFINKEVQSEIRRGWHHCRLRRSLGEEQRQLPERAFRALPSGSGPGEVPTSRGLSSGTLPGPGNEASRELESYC

[1] = Tirzepatide pharmacokinetics; format: in vivo, human
native GIP (nGIP) = molecular target: T2, native GIP (nGIP) (Homo sapiens, UniProt P09681); assay: Cross-reactive ADA binding to nGIP; format: in vivo; conditions: N = 5025
T2 sequence (P09681 52-93 limits assumed): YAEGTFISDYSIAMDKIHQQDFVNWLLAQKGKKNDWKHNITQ

[2] = tested on: patients with type 2 diabetes; assay: Injection site reactions by TE ADA status; format: in vivo, human
Outline: (§1)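 Hypersensitivity or injection site reactions during the planned treatment period were tabulated by dose group. Patients were split by treatment-emergent ADA status (TE ADA+ vs TE ADA–). Analysis was descriptive and non-randomized.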

[3] = tested on: patients with type 2 diabetes; assay: Hypersensitivity reactions by TE ADA status; format: in vivo, human
Outline: as §1

[4] = tested on: patients with type 2 diabetes; assay: Antidrug antibody; format: in vivo, human
native GLP-1 (nGLP-1) = assay: Cross-reactive ADA binding to nGLP-1; format: in vivo, human; conditions: N = 5025
GLP-1R = GLP-1R (Homo sapiens, UniProt P43220); assay: Cell-based assay for NAb against TZP activity on GLP-1R; format: in vivo; conditions: N = 5025
GLP-1R, sequence (P43220 24-463): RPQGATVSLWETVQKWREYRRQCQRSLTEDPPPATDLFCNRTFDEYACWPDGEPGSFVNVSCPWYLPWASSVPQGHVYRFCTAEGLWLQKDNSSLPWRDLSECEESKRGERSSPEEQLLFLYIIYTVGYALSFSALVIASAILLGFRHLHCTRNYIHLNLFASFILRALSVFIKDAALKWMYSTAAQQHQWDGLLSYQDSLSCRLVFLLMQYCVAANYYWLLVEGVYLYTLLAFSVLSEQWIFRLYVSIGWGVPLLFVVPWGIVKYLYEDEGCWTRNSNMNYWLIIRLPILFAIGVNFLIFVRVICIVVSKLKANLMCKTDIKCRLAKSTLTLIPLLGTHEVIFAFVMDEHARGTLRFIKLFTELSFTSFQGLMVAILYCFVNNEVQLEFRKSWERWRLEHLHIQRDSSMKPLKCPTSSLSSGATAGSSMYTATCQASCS

patients = conditions: different assays, not directly comparable; cited from earlier work
[5] = TZP 5 mg, TE ADA status not evaluable
[6] = TZP 10 mg, TE ADA status not evaluable
[7] = TZP all doses, TE ADA status not evaluable

## CC[C@H](C)[C@H](NC(=O)[C@H](CC(C)C)NC(=O)[C@H](Cc1c[nH]c2ccccc12)NC(=O)[C@H](CCC(N)=O)NC(=O)[C@@H](NC(=O)[C@H](Cc1ccccc1)NC(=O)[C@H](C)NC(=O)[C@H](CCCCNC(=O)COCCOCCNC(=O)COCCOCCNC(=O)CC[C@H](NC(=O)CCCCCCCCCCCCCCCCCCC(=O)O)C(=O)O)NC(=O)[C@H](CCC(N)=O)NC(=O)[C@H](C)NC(=O)[C@@H](NC(=O)[C@H](CCCCN)NC(=O)[C@H](CC(=O)O)NC(=O)[C@H](CC(C)C)NC(=O)C(C)(C)NC(=O)[C@@H](NC(=O)[C@H](CO)NC(=O)[C@H](Cc1ccc(O)cc1)NC(=O)[C@H](CC(=O)O)NC(=O)[C@H](CO)NC(=O)[C@@H](NC(=O)[C@H](Cc1ccccc1)NC(=O)[C@@H](NC(=O)CNC(=O)[C@H](CCC(=O)O)NC(=O)C(C)(C)NC(=O)[C@@H](N)Cc1ccc(O)cc1)[C@@H](C)O)[C@@H](C)O)[C@@H](C)CC)[C@@H](C)CC)C(C)C)C(=O)N[C@@H](C)C(=O)NCC(=O)NCC(=O)N1CCC[C@H]1C(=O)N[C@@H](CO)C(=O)N[C@@H](CO)C(=O)NCC(=O)N[C@@H](C)C(=O)N1CCC[C@H]1C(=O)N1CCC[C@H]1C(=O)N1CCC[C@H]1C(=O)N[C@@H](CO)C(N)=O [tirzepatide]
GIPR; baseline
  NAb against TZP activity on GIP R: 2 (<0.1) n (%)
GIPR; postbaseline
  NAb against TZP activity on GIP R: 94 (1.9) n (%)
[1]; graphical comparison, ADA detected vs not detected and by titer
  Apparent clearance (CL/F): effect of ADA status or ADA titer: not affected
[1]; in vivo
  Relationship between NAb and TZP concentration: No relationship
Native GIP (nGIP); baseline
  Cross-reactive binding ADA to nGIP: 97 (1.9) n (%)
Native GIP (nGIP); postbaseline
  Cross-reactive binding ADA to nGIP: 1705 (33.9) n (%)
[2]; [5]
  Injection site reactions, %: 0.06%
  Injection site reactions, m (number of patients with specified reaction): 1
[2]; TZP 5 mg, TE ADA+, n 815
  Injection site reactions, %: 3.07%
  Injection site reactions, m (number of patients with specified reaction): 25
[2]; TZP 5 mg, TE ADA–, n 855
  Injection site reactions, %: 0.82%
  Injection site reactions, m (number of patients with specified reaction): 7
[2]; [6]
  Injection site reactions, %: 0.06%
  Injection site reactions, m (number of patients with specified reaction): 1
[2]; TZP 10 mg, TE ADA+, n 858
  Injection site reactions, %: 4.43%
  Injection site reactions, m (number of patients with specified reaction): 38
[2]; TZP 10 mg, TE ADA–, n 812
  Injection site reactions, %: 0.86%
  Injection site reactions, m (number of patients with specified reaction): 7
[2]; TZP 15 mg, TE ADA status not evaluable
  Injection site reactions, m (number of patients with specified reaction): 0
[2]; TZP 15 mg, TE ADA+, n 897
  Injection site reactions, %: 6.24%
  Injection site reactions, m (number of patients with specified reaction): 56
[2]; TZP 15 mg, TE ADA–, n 788
  Injection site reactions, %: 0.51%
  Injection site reactions, m (number of patients with specified reaction): 4
[2]; [7]
  Injection site reactions, %: 0.04%
  Injection site reactions, m (number of patients with specified reaction): 2
[2]; TZP all doses, TE ADA+, n 2570
  Injection site reactions, %: 4.63%
  Injection site reactions, m (number of patients with specified reaction): 119
[2]; TZP all doses, TE ADA–, n 2455
  Injection site reactions, %: 0.73%
  Injection site reactions, m (number of patients with specified reaction): 18
[2]; all events
  Severity of injection site reactions: nonserious and nonsevere
[2]; all were TE ADA+
  Patients who discontinued study drug because of injection site reactions: Four
[3]; TZP 5 mg, TE ADA+, n 815
  Hypersensitivity reactions, %: 3.93%
  Hypersensitivity reactions, m (number of patients with specified reaction): 32
[3]; TZP 5 mg, TE ADA–, n 855
  Hypersensitivity reactions, %: 3.04%
  Hypersensitivity reactions, m (number of patients with specified reaction): 26
[3]; TZP 10 mg, TE ADA+, n 858
  Hypersensitivity reactions, %: 3.61%
  Hypersensitivity reactions, m (number of patients with specified reaction): 31
[3]; TZP 10 mg, TE ADA–, n 812
  Hypersensitivity reactions, %: 3.2%
  Hypersensitivity reactions, m (number of patients with specified reaction): 26
[3]; TZP 15 mg, TE ADA+, n 897
  Hypersensitivity reactions, %: 4.79%
  Hypersensitivity reactions, m (number of patients with specified reaction): 43
[3]; TZP 15 mg, TE ADA–, n 788
  Hypersensitivity reactions, %: 2.66%
  Hypersensitivity reactions, m (number of patients with specified reaction): 21
[3]; TZP all doses, TE ADA+, n 2570
  Hypersensitivity reactions, %: 4.12%
  Hypersensitivity reactions, m (number of patients with specified reaction): 106
[3]; TZP all doses, TE ADA–, n 2455
  Hypersensitivity reactions, %: 2.97%
  Hypersensitivity reactions, m (number of patients with specified reaction): 73
[3]; TZP-treated patients
  Anaphylactic reactions: No anaphylactic reactions
[3]; in vivo
  Severity of hypersensitivity events in TE ADA+ patients: mostly mild to moderate
[4]; SURPASS Japan-Combo, N 443
  Time to first TE ADA+ titer ≤4 wk: 1 (0.2) n (%)
  Time to first TE ADA+ titer ≤12 wk: 32 (7.2) n (%)
  Time to first TE ADA+ titer ≤40 wk: 209 (47.2) n (%)
  Time to first TE ADA+ titer ≤52 wk: 244 (55.1) n (%)
[4]; SURPASS Japan-Combo, N 443, flexibility of visit windows
  Time to first TE ADA+ titer ≤78 wk: 257 (58.0)^a n (%)
[4]; SURPASS Japan-Mono, N 476
  Time to first TE ADA+ titer ≤4 wk: 4 (0.8) n (%)
  Time to first TE ADA+ titer ≤12 wk: 51 (10.7) n (%)
  Time to first TE ADA+ titer ≤24 wk: 182 (38.2) n (%)
  Time to first TE ADA+ titer ≤40 wk: 278 (58.4) n (%)
  Time to first TE ADA+ titer ≤52 wk: 312 (65.5) n (%)
[4]; SURPASS Japan-Mono, N 476, flexibility of visit windows
  Time to first TE ADA+ titer ≤78 wk: 322 (67.6)^a n (%)
[4]; SURPASS-1, N 351
  Time to first TE ADA+ titer ≤4 wk: 0 n (%)
  Time to first TE ADA+ titer ≤12 wk: 16 (4.6) n (%)
  Time to first TE ADA+ titer ≤24 wk: 90 (25.6) n (%)
  Time to first TE ADA+ titer ≤40 wk: 155 (44.2) n (%)
[4]; SURPASS-1, N 351, flexibility of visit windows
  Time to first TE ADA+ titer ≤52 wk: 174 (49.6)^a n (%)
[4]; SURPASS-2, N 1393
  Time to first TE ADA+ titer ≤4 wk: 6 (0.4) n (%)
  Time to first TE ADA+ titer ≤12 wk: 91 (6.5) n (%)
  Time to first TE ADA+ titer ≤24 wk: 352 (25.3) n (%)
  Time to first TE ADA+ titer ≤40 wk: 639 (45.9) n (%)
[4]; SURPASS-2, N 1393, flexibility of visit windows
  Time to first TE ADA+ titer ≤52 wk: 704 (50.5)^a n (%)
[4]; SURPASS-3, N 1062
  Time to first TE ADA+ titer ≤4 wk: 12 (1.1) n (%)
  Time to first TE ADA+ titer ≤12 wk: 80 (7.5) n (%)
  Time to first TE ADA+ titer ≤24 wk: 266 (25.0) n (%)
  Time to first TE ADA+ titer ≤40 wk: 466 (43.9) n (%)
  Time to first TE ADA+ titer ≤52 wk: 518 (48.8) n (%)
[4]; SURPASS-3, N 1062, flexibility of visit windows
  Time to first TE ADA+ titer ≤78 wk: 536 (50.5)^a n (%)
[4]; SURPASS-4, N 956
  Time to first TE ADA+ titer ≤4 wk: 7 (0.7) n (%)
  Time to first TE ADA+ titer ≤12 wk: 62 (6.5) n (%)
  Time to first TE ADA+ titer ≤24 wk: 190 (19.9) n (%)
  Time to first TE ADA+ titer ≤40 wk: 300 (31.4) n (%)
  Time to first TE ADA+ titer ≤52 wk: 367 (38.4) n (%)
  Time to first TE ADA+ titer ≤78 wk: 389 (40.7) n (%)
  Time to first TE ADA+ titer ≤104 wk: 399 (41.7) n (%)
[4]; SURPASS-5, N 344
  Time to first TE ADA+ titer ≤4 wk: 3 (0.9) n (%)
  Time to first TE ADA+ titer ≤12 wk: 26 (7.6) n (%)
  Time to first TE ADA+ titer ≤24 wk: 89 (25.9) n (%)
  Time to first TE ADA+ titer ≤40 wk: 160 (46.5) n (%)
[4]; SURPASS-5, N 344, flexibility of visit windows
  Time to first TE ADA+ titer ≤52 wk: 178 (51.7)^a n (%)
[4]; baseline, 7 SURPASS phase 3 trials pooled, TE ADA-evaluable TZP-treated N = 5025
  Preexisting ADA: 353 (7.0) n (%)
[4]; postbaseline, 7 trials pooled, N = 5025
  TE ADA+: 2570 (51.1) n (%)
Native GLP-1 (nGLP-1); baseline
  Cross-reactive binding ADA to nGLP-1: 34 (0.7) n (%)
Native GLP-1 (nGLP-1); postbaseline
  Cross-reactive binding ADA to nGLP-1: 716 (14.2) n (%)
GLP-1R; baseline
  NAb against TZP activity on GLP-1 R: 2 (<0.1) n (%)
GLP-1R; postbaseline
  NAb against TZP activity on GLP-1 R: 107 (2.1) n (%)

## lixisenatide
patients
  ADA incidence in published studies: up to 71.2%

## liraglutide
patients
  ADA incidence in published studies: up to 8.7%

## dulaglutide
patients
  ADA incidence in published studies: up to 4.1%

## semaglutide
patients
  ADA incidence in published studies: up to 4.3%

## albiglutide
patients
  ADA incidence in published studies: 2.5%
